Reference: ChEMBL document CHEMBL2346594, “Synthesis and evaluation of an imidazole derivative-fluorescein conjugate” (Bioorg Med Chem, 2013)
Calls of active or inactive are those of the source. The calls are words filed in the database; no cut-off is given here.

How the values were obtained:
HCT-116 [1] = experiment: Cellular uptake in human HCT116 cells expressing wild type p53 at 1 to 5 uM after 1 hr by fluorometric analysis; assay type: ADME, cell-based; details: hct-116, 1 h
Outline: (§1)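 SJSA-1 or HCT116 cells were plated at 400,000/well and attached for 24 h. Fluorescein conjugate or free FAM was added at final 1 and 5 µM for 1 h at 37 °C, with DMSO and medium-only controls. Cells were washed three times in warm PBS, scraped and counted. About 10,000 cells/well were read by fluorescence at 485/520 nm; 3 runs per sample.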

SJSA-1 [2] = experiment: Cellular uptake in human SJSA1 cells expressing wild type p53 at 1 to 5 uM after 1 hr by fluorometric analysis; assay type: ADME, cell-based; details: sjsa-1, 1 h; outline: as §1
HCT-116 [3] = experiment: Cellular uptake in human HCT116 cells expressing wild type p53 at 5 uM after 1 hr by fluorometric analysis in presence of nutlin-glycine; details: hct-116, 1 h
SJSA-1 [4] = experiment: Cellular uptake in human SJSA1 cells expressing wild type p53 at 5 uM after 1 hr by fluorometric analysis in presence of nutlin-glycine; assay type: ADME, cell-based; details: sjsa-1, 1 h
SW480 = experiment: Antiproliferative activity against human SW480 cells harboring p53 mutant at 10 uM after 5 days by MTS assay; assay type: functional, cell-based
Outline: (§2)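 Cells (wild-type or mutant p53) grown in recommended medium with 10% FBS at 37 °C under 5% CO2. Compounds were kept as 1 mmol/L DMSO stocks. Cells were seeded in 96-well plates and treated with serial concentrations (highest 10 µM) for 5 days, then read by MTS. Viability is % of untreated controls, mean SD, n = 4.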

HCT-116 [5] = experiment: Antiproliferative activity against human HCT116 cells expressing wild type p53 after 5 days by MTS assay; assay type: functional, cell-based; outline: as §2
HeLa = experiment: Antiproliferative activity against human HeLa cells harboring p53 mutant at 10 uM after 5 days by MTS assay; assay type: functional, cell-based; outline: as §2
Homo sapiens = organism: Homo sapiens; experiment: Antiproliferative activity against human MDA-MB-435S cells harboring p53 mutant at 10 uM after 5 days by MTS assay; assay type: functional, cell-based; outline: as §2
SJSA-1 [6] = experiment: Antiproliferative activity against human SJSA1 cells expressing wild type p53 after 5 days by MTS assay; assay type: functional, cell-based; outline: as §2
RKO = experiment: Antiproliferative activity against human RKO cells expressing wild type p53 after 5 days by MTS assay; assay type: functional, cell-based; outline: as §2

## CCOc1cc(OC)ccc1C1=N[C@@H](c2ccc(Br)cc2)[C@@H](c2ccc(Br)cc2)N1C(=O)N1CCN(CCOC(=O)CNC(=O)c2ccc(C(=O)O)c(-c3c4ccc(=O)cc-4oc4cc(O)ccc34)c2)CC1 (relative stereo)
HCT-116 [1]
  Drug uptake: Active
SJSA-1 [2]
  Drug uptake: Active
HCT-116 [3]
  Drug uptake: Not Active
SJSA-1 [4]
  Drug uptake: Not Active

## CCOc1cc(OC)ccc1C1=N[C@@H](c2ccc(Br)cc2)[C@@H](c2ccc(Br)cc2)N1C(=O)N1CCN(CCOC(=O)CN)CC1 (relative stereo)
SW480
  Activity: inactive
HCT-116 [5]
  Activity: Dose-dependent effect
HeLa
  Activity: inactive
Homo sapiens
  Activity: inactive
SJSA-1 [6]
  Activity: Dose-dependent effect
RKO
  Activity: Dose-dependent effect

## COc1ccc(C2=N[C@@H](c3ccc(Cl)cc3)[C@@H](c3ccc(Cl)cc3)N2C(=O)N2CCNC(=O)C2)c(OC(C)C)c1 (relative stereo)
SW480
  Activity: inactive
HCT-116 [5]
  Activity: Dose-dependent effect
HeLa
  Activity: inactive
Homo sapiens
  Activity: inactive
SJSA-1 [6]
  Activity: Dose-dependent effect
RKO
  Activity: Dose-dependent effect
